Experimental data pooled from the literature.
Each line is one published result; the experiments were not run side by side.
Mode: inhibitor
CDK5 with p35: Cyclin-dependent kinase 5, with p35 (CDK5, Homo sapiens, UniProt Q00535)
CDK5 with p25: Cyclin-dependent kinase 5, with p25 (CDK5, Homo sapiens, UniProt Q00535)
CDK5: Cyclin-dependent kinase 5 (CDK5, Homo sapiens, UniProt Q00535)

CNCc1ccc(-c2cc(-c3nc(-c4ccc(S(=O)(=O)C(C)C)cc4)cnc3N)on2)cc1
inhibition (CDK5 with p35; enzyme activity; 2 µM): 16%

CN(C)C1CCN(CC#Cc2nn(C3CCCC3)c3nc(NCc4ccccc4)ncc23)C1 (centres unmarked)
inhibition (CDK5 with p25; enzyme activity, FRET; 0.1 µM): 1%

CCN1CCN(Cc2ccc(NC(=O)c3ccc(C)c(Oc4ccnc5[nH]ccc45)c3)cc2C(F)(F)F)CC1
inhibition (CDK5; target engagement in cells, chemoproteomics; Huh-7; 1 µM): -88.8%

COc1cc(-c2cc(-c3ccc(N4CCNCC4)cc3)cnc2C)cc(OC)c1OC
inhibition (CDK5; enzyme activity; 0.1 µM): 2%

Cc1ccc(-n2nc(C(C)(C)C)cc2NC(=O)Nc2ccc(OCCN3CCOCC3)c3ccccc23)cc1
inhibition (CDK5 with p25; enzyme activity; 10 µM): 1%

COc1cc2ncnc(Nc3ccc(Oc4ccccc4)cc3C)c2cc1OC
inhibition (CDK5 with p35; enzyme activity; 1 µM): 7%

CN1CC(Oc2cnc(C#N)cc2-c2ccn3nc(NC(=O)C4CC4)cc3c2)C1
inhibition (CDK5 with p35; enzyme activity; 1 µM): 12%

CNc1cc(Oc2cc(C(=O)Nc3cc(N4CCN(C)CC4)cc(C(F)(F)F)c3)ccc2C)ncn1
inhibition (CDK5; target engagement in cells, chemoproteomics; Huh-7; 1 µM): -37.2%

CC[C@H](C)[C@H](NC(=O)[C@H](CCC(N)=O)NC(=O)[C@H](CC(C)C)NC(=O)[C@H](CCSC)NC(=O)[C@H](CCCCN)NC(=O)[C@H](CO)NC(=O)[C@H](CO)NC(=O)[C@H](CCSC)NC(=O)[C@H](CC(C)C)NC(=O)[C@H](CC(N)=O)NC(=O)[C@@H](NC(=O)[C@@H](NC(=O)[C@H](CO)NC(=O)[C@H](CC(C)C)NC(=O)[C@H](CS)NC(=O)[C@H](CCCNC(=N)N)NC(=O)[C@H](CC(=O)O)NC(=O)[C@H](Cc1c[nH]c2ccccc12)NC(=O)[C@H](Cc1ccccc1)NC(=O)[C@H](C)NC(=O)[C@H](CCC(=O)O)NC(=O)[C@@H](N)CCCCN)C(C)C)[C@@H](C)CC)C(=O)N[C@@H](CC(N)=O)C(=O)N[C@@H](C)C(=O)O
inhibition (CDK5 with p25; enzyme activity, radiometric; 10 µM): 13%

Cc1ccc(Nc2nccc(N(C)c3ccc4c(C)n(C)nc4c3)n2)cc1S(N)(=O)=O
inhibition (CDK5 with p25; enzyme activity; 10 µM): 44%

COc1cc2ncnc(Nc3ccc(Oc4ccccc4)c(C)c3C)c2cc1OC
inhibition (CDK5 with p25; enzyme activity; 1 µM): 3%
